Results of several laboratories.
Lines come from different studies, so protocols differ.
KIT D816H: Mast/stem cell growth factor receptor Kit (KIT, Homo sapiens, UniProt P10721, D816H)
KIT L576P: Mast/stem cell growth factor receptor Kit (KIT, Homo sapiens, UniProt P10721, L576P)
KIT A829P: Mast/stem cell growth factor receptor Kit (KIT, Homo sapiens, UniProt P10721, A829P)
KIT T670I/V559D: Mast/stem cell growth factor receptor Kit (KIT, Homo sapiens, UniProt P10721, T670I/V559D)
KIT V559D: Mast/stem cell growth factor receptor Kit (KIT, Homo sapiens, UniProt P10721, V559D)
KIT V559D/V654A: Mast/stem cell growth factor receptor Kit (KIT, Homo sapiens, UniProt P10721, V559D/V654A)
KIT: Mast/stem cell growth factor receptor Kit (KIT, Homo sapiens, UniProt P10721)

SMILES | target | assay | conditions | remaining binding [%]
O=C(c1ccc(Nc2ncc(Cl)c(-c3cc4ccccc4s3)n2)cc1)N1CCC(N2CCCC2)CC1 | KIT D816H | binding, competition with immobilised ligand | 1 µM | 22
CC1=C(C#N)[C@@H](c2ccc3[nH]nc(C)c3c2)C(C#N)=C(c2ccc(Cl)cc2)N1 | KIT D816H | cell-free assay, competition with immobilised ligand | 1 µM | 84.3
C[C@@H](c1ccc(-n2cnc3c(N)ncnc32)cc1)N1CCc2nn(C)c(Cc3ccccc3)c2C1=O | KIT L576P | binding, competition with immobilised ligand | 0.1 µM | 17
N[C@@H]1CCN(c2nccc(-c3cnn4ncccc34)n2)C1 | KIT A829P | binding | 1 µM | 100
CCS(=O)(=O)c1cc2cc(C[C@](O)(CC(C)(C)c3ccc(F)cc3C(N)=O)C(F)(F)F)[nH]c2cn1 | KIT L576P | cell-free assay, competition with immobilised ligand | 1 µM | 83
CN1CCN(c2ccc(Nc3nccc(-c4cccc([N+](=O)[O-])c4)n3)cc2C(F)(F)F)CC1 | KIT A829P | binding | 10 µM | 4.3
c1cnn2ncc(-c3ccnc(N4CCC45COC5)n3)c2c1 | KIT T670I/V559D | binding | 1 µM | 84
C[C@@H](c1cccc(C#N)c1)n1cc(Cl)cc(C(N)=O)c1=N | KIT V559D | cell-free assay, competition with immobilised ligand | 1 µM | 93
F[C@@H]1CCN(c2nccc(-c3cnn4ncccc34)n2)C1 | KIT V559D/V654A | binding | 1 µM | 74
Nc1ncc2c(n1)-c1c([nH]c3ccc(C#CC4CC4)cc13)CCCC2 | KIT D816H | binding, competition with immobilised ligand | 1 µM | 89
Cc1cnn2ncc(-c3ccnc(N(C)C)n3)c2c1 | KIT V559D/V654A | binding | 1 µM | 100
O=C(c1ccc(Nc2ncc(Cl)c(-c3ccc(Cl)s3)n2)cc1)N1CCC(N2CCCC2)CC1 | KIT V559D | binding, competition with immobilised ligand | 1 µM | 0.05
COc1cnc(Nc2cccc(S(N)(=O)=O)c2)nc1N1CCN(c2ccccc2)C(=O)C1 | KIT L576P | binding, competition with immobilised ligand | 1 µM | 100
C[C@H]1CCN(c2nccc(-c3cnn4ncccc34)n2)C1 | Mast/stem cell growth factor receptor Kit, autoinhibited (KIT, Homo sapiens, UniProt P10721) | binding | 1 µM | 73
Cc1cnc(Nc2ccc(C(=O)N3CCC(N4CCCC4)CC3)cc2)nc1-c1cc2ccccc2s1 | KIT | binding, competition with immobilised ligand | 1 µM | 4.5
COc1ccc2c(c1)O[C@H](c1ccc(OC)c(OC)c1)C[C@@H]2NC(=O)C1(c2ccc3c(c2)OC(F)(F)O3)CC1 | KIT | cell-free assay, competition with immobilised ligand | 1 µM | 100
CC1CCCN1c1nccc(-c2cnn3ncccc23)n1 (stereo not drawn) | KIT T670I/V559D | binding | 1 µM | 100
Cc1cc(C)c(-n2ccn3nc(-c4cccnc4)cc23)cc1NC(=O)c1cc(C#N)cc(S(F)(F)(F)(F)F)c1 | KIT D816H | cell-free assay, competition with immobilised ligand | 0.1 µM | 81.8
CN(C)c1ncc(F)c(-c2cnn3ncccc23)n1 | KIT D816H | binding | 1 µM | 72
O=C(O)c1cc(-c2ccc(C3CCNCC3)cc2)c2ccc(-c3ccc(C(F)(F)F)cc3)cc2c1 | KIT A829P | cell-free assay, competition with immobilised ligand | 1 µM | 100
O=C(NCC1CCOCC1)c1n[nH]cc1NC(=O)c1c(F)cccc1F | KIT A829P | binding, competition with immobilised ligand | 1 µM | 84
